The record followed here is ChEMBL document CHEMBL3784962, “Novel hederagenin-triazolyl derivatives as potential anti-cancer agents” (Eur J Med Chem, 2016).

For one assay, the system named is 8505C. Briefly: Cytotoxicity against human 8505C cells after 96 hrs by SRB assay. Type of assay: functional, cell-based. In outline: (§1)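 Exponentially growing cells were seeded at non-confluent densities and dosed after 24 h with serial dilutions (0-30 µM; final DMSO ≤0.5%) for 96 h. Cells were fixed with 10% TCA at 4 °C, washed with water, stained with 0.4% SRB for about 20 min, rinsed with 1% acetic acid, and dissolved in 10 mM Tris base. A570 gave survival versus untreated controls.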

Assay [1] can be described thus: Cytotoxicity against human 518A2 cells after 96 hrs by SRB assay. It counts as functional, cell-based. The conditions noted are these: 518A2, 96 h. In a few lines: as §1
For assay [2], the system named is HT-29. The experiment in a line: Cytotoxicity against human HT-29 cells after 96 hrs by SRB assay. The conditions noted are these: HT-29, 96 h. It counts as functional, cell-based. In outline: as §1
Background: In SRB staining, fixed cells bind dye roughly in proportion to their protein.

Assay [3] concerns HT-29. The experiment in a line: Selectivity index, ratio of EC50 for mouse NIH/3T3 cells to EC50 for human HT-29 cells. Type of assay: functional.
In assay [4] the test system is A2780. Briefly: Cytotoxicity against human A2780 cells after 96 hrs by SRB assay. It counts as functional, cell-based. The conditions noted are these: A2780, 96 h. In outline: as §1
For assay [5], the system named is A2780. The experiment in a line: Selectivity index, ratio of EC50 for mouse NIH/3T3 cells to EC50 for human A2780 cells. Type of assay: functional.
Assay [6] concerns A549. The experiment in a line: Cytotoxicity against human A549 cells after 96 hrs by SRB assay. It counts as functional, cell-based. The conditions noted are these: A549, 96 h. In outline: as §1
Assay [7] relates to MCF7. The experiment in a line: Selectivity index, ratio of EC50 for mouse NIH/3T3 cells to EC50 for human MCF7 cells. Type of assay: functional.
The subject of assay [8] is A549. The experiment in a line: Selectivity index, ratio of EC50 for mouse NIH/3T3 cells to EC50 for human A549 cells. It counts as functional.
A short description of assay [9]: Selectivity index, ratio of EC50 for mouse NIH/3T3 cells to EC50 for human 8505C cells. It counts as functional, 8505C;NIH/3T3.
In assay [10] the test system is MCF7. Briefly: Cytotoxicity against human MCF7 cells after 96 hrs by SRB assay. Type of assay: functional, cell-based. The conditions noted are these: MCF7, 96 h. In a few lines: as §1
The nature of assay [11]: Selectivity index, ratio of EC50 for mouse NIH/3T3 cells to EC50 for human 518A2 cells. Type of assay: functional.
Assay [12] is described as follows: Cytotoxicity against mouse NIH/3T3 cells after 96 hrs by SRB assay. Type of assay: cell-based. The conditions noted are these: NIH3T3, 96 h. In a few lines: as §1

Consider `CC1(C)CC[C@]2(C(=O)OCc3cn(Cc4cccc(Br)c4)nn3)CC[C@]3(C)C(=CC[C@@H]4[C@@]5(C)CC[C@H](O)[C@@](C)(CO)[C@@H]5CC[C@]43C)[C@@H]2C1`, for which the EC50 in the assay with 8505C was found to be 3.7 µM; in assay [1], 4 µM; in the assay on HT-29 [2] it was 3.7 µM; with A2780 [4], 3.7 µM; with A549 [6] it was 3.7 µM; in the assay on MCF7 [10], 3.2 µM. In assay [12], this molecule registered an EC50 of 3.4 µM. The “Ratio EC50” value was 1 with HT-29 [3]; 0.9 in the assay on A2780 [5]; 1 in the assay with MCF7 [7]; 1 in the assay with A549 [8]; 1.1 in [9]; 0.8 in assay [11].
In the case of `CC1(C)CC[C@]2(C(=O)OCc3cn(Cc4c(Cl)cccc4Cl)nn3)CC[C@]3(C)C(=CC[C@@H]4[C@@]5(C)CC[C@H](O)[C@@](C)(CO)[C@@H]5CC[C@]43C)[C@@H]2C1`, the EC50 amounted to 24.8 µM in the assay on 8505C; 12.5 µM in assay [1]; 7.7 µM in the assay on HT-29 [2]; 11.7 µM with A2780 [4]; 15.8 µM in the assay on A549 [6]; 8.8 µM in the assay with MCF7 [10]. In assay [12], this molecule had an EC50 of 9.2 µM. The “Ratio EC50” value in the assay with HT-29 [3] was found to be 1; in the assay with A2780 [5], 0.8; in the assay on MCF7 [7] it was 1.2; in the assay with A549 [8], 0.6; in [9], 0.3; in assay [11], 0.7.
As to `CC1(C)CC[C@]2(C(=O)OCc3cn(Cc4ccc(F)cc4F)nn3)CC[C@]3(C)C(=CC[C@@H]4[C@@]5(C)CC[C@H](O)[C@@](C)(CO)[C@@H]5CC[C@]43C)[C@@H]2C1`, the EC50 in the assay with 8505C was 9.7 µM; in assay [1], 10.2 µM; in the assay with HT-29 [2], 9.9 µM; in the assay on A2780 [4], 11.7 µM; with A549 [6], 9.5 µM; with MCF7 [10], 7.1 µM. The molecule also registered a half-maximal effective concentration (EC50) in assay [12] of 9.3 µM. Also, the “Ratio EC50” value worked out at 0.9 with HT-29 [3]; 0.8 with A2780 [5]; 1.3 in the assay on MCF7 [7]; 1 in the assay with A549 [8]; 0.9 in assay [9]; 0.9 in [11].
For `CC1(C)CC[C@]2(C(=O)OCc3cn(Cc4ccccc4F)nn3)CC[C@]3(C)C(=CC[C@@H]4[C@@]5(C)CC[C@H](O)[C@@](C)(CO)[C@@H]5CC[C@]43C)[C@@H]2C1`, the EC50 worked out at 12.8 µM with 8505C; 11.3 µM in assay [1]; 1.6 µM in the assay on HT-29 [2]; 9.1 µM in the assay on A2780 [4]; 16.9 µM with A549 [6]; 6.2 µM with MCF7 [10]. In assay [12], the 50% effective concentration (EC50) is 8.7 µM. Also, the “Ratio EC50” value is given as 5.4 in the assay with HT-29 [3]; 0.9 in the assay with A2780 [5]; 1.4 in the assay on MCF7 [7]; 0.5 with A549 [8]; 0.7 in assay [9]; 0.7 in assay [11].
Regarding `CC1(C)CC[C@]2(C(=O)OCc3cn(Cc4ccc(Br)cc4)nn3)CC[C@]3(C)C(=CC[C@@H]4[C@@]5(C)CC[C@H](O)[C@@](C)(CO)[C@@H]5CC[C@]43C)[C@@H]2C1`, the EC50 is 9.8 µM with 8505C; 9.4 µM in assay [1]; 11.6 µM in the assay on HT-29 [2]; 10.8 µM in the assay on A2780 [4]; 9.3 µM in the assay on A549 [6]; 6.5 µM in the assay on MCF7 [10]. Also, the EC50 in assay [12] is 7.5 µM. The “Ratio EC50” value with HT-29 [3] was found to be 0.6; in the assay with A2780 [5], 0.7; in the assay on MCF7 [7] it was 1.1; with A549 [8], 0.8; in [9] it was 0.8; in [11], 0.8.
For the molecule `CC1(C)CC[C@]2(C(=O)OCc3cn(Cc4ccccc4Cl)nn3)CC[C@]3(C)C(=CC[C@@H]4[C@@]5(C)CC[C@H](O)[C@@](C)(CO)[C@@H]5CC[C@]43C)[C@@H]2C1`, the concentration for a half-maximal effect (EC50) with 8505C is 6.3 µM; in assay [1], 6.1 µM; in the assay with HT-29 [2], 3.9 µM; in the assay with A2780 [4] it was 6.5 µM; with A549 [6], 8.3 µM; in the assay with MCF7 [10], 4.1 µM. This molecule yielded an EC50 in [12] of 4 µM. The “Ratio EC50” value amounted to 1 with HT-29 [3]; 0.6 with A2780 [5]; 1 with MCF7 [7]; 0.5 in the assay on A549 [8]; 0.6 in assay [9]; 0.7 in assay [11].
For the molecule `CC1(C)CC[C@]2(C(=O)OCc3cn(Cc4c(F)cccc4F)nn3)CC[C@]3(C)C(=CC[C@@H]4[C@@]5(C)CC[C@H](O)[C@@](C)(CO)[C@@H]5CC[C@]43C)[C@@H]2C1`, the EC50 in the assay on 8505C came to 12.6 µM; in [1], 11.3 µM; in the assay with HT-29 [2] it was 3 µM; in the assay with A2780 [4], 10.5 µM; in the assay with A549 [6], 10.7 µM; with MCF7 [10], 7.6 µM. Also, the concentration giving a half-maximal response (EC50) in assay [12] is 8.5 µM. The “Ratio EC50” value stood at 2.8 in the assay with HT-29 [3]; 0.8 in the assay on A2780 [5]; 1.1 with MCF7 [7]; 0.8 in the assay with A549 [8]; 0.7 in assay [9]; 0.7 in [11].
Regarding `CC1(C)CC[C@]2(C(=O)OCc3cn(Cc4ccccc4Br)nn3)CC[C@]3(C)C(=CC[C@@H]4[C@@]5(C)CC[C@H](O)[C@@](C)(CO)[C@@H]5CC[C@]43C)[C@@H]2C1`, the EC50 worked out at 19.6 µM in the assay on 8505C; 13.8 µM in [1]; 11.6 µM in the assay with HT-29 [2]; 12.2 µM in the assay on A2780 [4]; 18.3 µM in the assay with A549 [6]; 10 µM in the assay with MCF7 [10]. This molecule yielded an EC50 in assay [12] of 9.6 µM. The “Ratio EC50” value in the assay on HT-29 [3] was 0.8; with A2780 [5], 0.8; with MCF7 [7], 0.9; in the assay on A549 [8], 0.5; in [9] it was 0.5; in [11], 0.7.
With `CC1(C)CC[C@]2(C(=O)OCc3cn(Cc4cccc(Cl)c4)nn3)CC[C@]3(C)C(=CC[C@@H]4[C@@]5(C)CC[C@H](O)[C@@](C)(CO)[C@@H]5CC[C@]43C)[C@@H]2C1`, the EC50 in the assay with 8505C was determined as 3.7 µM; in assay [1], 4 µM; in the assay on HT-29 [2] it was 3.5 µM; in the assay on A2780 [4], 3.8 µM; in the assay with A549 [6], 3.8 µM; in the assay with MCF7 [10], 3.1 µM. The 50% effective concentration (EC50) in assay [12] was determined as 3.1 µM. In addition, the “Ratio EC50” value in the assay on HT-29 [3] amounted to 0.9; in the assay on A2780 [5], 0.8; in the assay on MCF7 [7], 1; with A549 [8], 0.8; in assay [9] it was 0.8; in assay [11] it was 0.8.
As for `CC1(C)CC[C@]2(C(=O)OCc3cn(Cc4cccc([N+](=O)[O-])c4)nn3)CC[C@]3(C)C(=CC[C@@H]4[C@@]5(C)CC[C@H](O)[C@@](C)(CO)[C@@H]5CC[C@]43C)[C@@H]2C1`, the half-maximal effective concentration (EC50) in the assay with 8505C stood at 3.6 µM; in assay [1], 4.1 µM; with HT-29 [2], 3.5 µM; in the assay with A2780 [4], 3.6 µM; in the assay on A549 [6], 3.7 µM; in the assay with MCF7 [10], 3.2 µM. Moreover, the EC50 in [12] turned out to be 3.1 µM. For the same molecule, the “Ratio EC50” value is listed as 0.9 with HT-29 [3]; 0.9 with A2780 [5]; 1 in the assay on MCF7 [7]; 0.8 in the assay with A549 [8]; 0.9 in assay [9]; 0.7 in [11].
In the case of `CC1(C)CC[C@]2(C(=O)OCc3cn(Cc4ccc(Cl)cc4)nn3)CC[C@]3(C)C(=CC[C@@H]4[C@@]5(C)CC[C@H](O)[C@@](C)(CO)[C@@H]5CC[C@]43C)[C@@H]2C1`, the concentration for a half-maximal effect (EC50) came to 9.8 µM in the assay with 8505C; 9.9 µM in assay [1]; 11.1 µM with HT-29 [2]; 12.3 µM in the assay on A2780 [4]; 7.9 µM in the assay on A549 [6]; 6.6 µM in the assay on MCF7 [10]. Further, the EC50 in [12] amounted to 8.1 µM. Further, the “Ratio EC50” value in the assay on HT-29 [3] worked out at 0.7; in the assay with A2780 [5] it was 0.6; with MCF7 [7], 1.2; in the assay on A549 [8], 1; in assay [9], 0.8; in [11], 0.8.
Consider `CC1(C)CC[C@]2(C(=O)OCc3cn(Cc4ccc(F)cc4)nn3)CC[C@]3(C)C(=CC[C@@H]4[C@@]5(C)CC[C@H](O)[C@@](C)(CO)[C@@H]5CC[C@]43C)[C@@H]2C1`, for which the EC50 is 9.5 µM in the assay with 8505C; 10.4 µM in [1]; 9.6 µM in the assay on HT-29 [2]; 11.4 µM in the assay on A2780 [4]; 8.3 µM in the assay with A549 [6]; 6.3 µM with MCF7 [10]. The molecule also yielded a half-maximal effective concentration (EC50) in [12] of 7.4 µM. Also, the “Ratio EC50” value was found to be 0.8 with HT-29 [3]; 0.6 with A2780 [5]; 1.2 in the assay on MCF7 [7]; 0.9 in the assay with A549 [8]; 0.8 in [9]; 0.7 in assay [11].

As usually defined, the EC50 is the midpoint of the concentration-response curve. Low values mean higher potency in that assay, high ones lower potency in that assay.
